Screening data deposited in PubChem BioAssay by several laboratories.
SENP6 block: blocks the human protease SENP6 | Recombinant SENP6 catalytic domain, aminoluciferin luminescence | inhibition, % at 10 µM | 330,000 tested, 1.8% active | AID 2599;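 active = inhibition above about 50% at the single tested dose, limit read from the data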;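 also: plate controls were DMSO wells with enzyme for no effect and DMSO wells lacking enzyme for full effect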
SENP7 block: SENP7 protease inhibition; recombinant SENP7, Z-RLRGG-aminoluciferin luminescence, 40 min; inhibition, % at 5 µM; 330,000 tested, 1.5% active; AID 434973;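 active = inhibition above about 50% at the single test dose, limit read from the data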;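 also: plate controls were DMSO with enzyme for no effect and no enzyme buffer wells for full effect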
Target sequence (Q9BQF6 706-1050 limits assumed): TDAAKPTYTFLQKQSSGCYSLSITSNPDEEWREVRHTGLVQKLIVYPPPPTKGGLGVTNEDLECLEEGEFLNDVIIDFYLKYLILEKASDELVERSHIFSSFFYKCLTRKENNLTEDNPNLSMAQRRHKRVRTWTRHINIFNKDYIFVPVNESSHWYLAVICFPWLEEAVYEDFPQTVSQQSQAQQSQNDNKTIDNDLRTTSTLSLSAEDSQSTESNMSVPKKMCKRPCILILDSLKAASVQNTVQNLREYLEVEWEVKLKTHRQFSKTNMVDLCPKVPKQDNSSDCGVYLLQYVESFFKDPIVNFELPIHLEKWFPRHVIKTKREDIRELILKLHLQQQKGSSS
SENP8 block-1: inhibitors of human SENP8 protease; purified SENP8, Z-RLRGG-aminoluciferin cleavage, luminescence; inhibition, % at 10 µM; 330,000 tested, 1.2% active; AID 2540; in the data active = inhibition above about 50%
SENP1 FRET inh: blocks the human SENP1 SUMO protease catalytic domain | Q9P0U3 | recombinant SENP1 catalytic domain, CyPet-SUMO1-YPet FRET cleavage | inhibition, % at 10 µM | 360,000 tested, 0.21% active | AID 624204;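 active = inhibition at least 30% at 10 µM, raw YFP signal under a set limit, fluorescence ratio 0.5 to 1.5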;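 also: 0% = enzyme with DMSO and 100% = no enzyme wells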
Target sequence (Q9P0U3 419-644 limits assumed): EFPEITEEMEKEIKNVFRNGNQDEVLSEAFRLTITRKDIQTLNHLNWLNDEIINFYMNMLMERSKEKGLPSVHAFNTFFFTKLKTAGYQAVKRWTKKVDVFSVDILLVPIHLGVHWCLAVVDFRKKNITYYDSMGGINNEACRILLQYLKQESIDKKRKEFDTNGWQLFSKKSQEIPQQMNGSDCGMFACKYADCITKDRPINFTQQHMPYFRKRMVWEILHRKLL
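Test system: hSENP1 catalytic domain, recombinant; Amount: 20 pM final SENP1 enzyme; Medium: Tris pH 8 buffer plus EDTA, NaCl, BME, BSA, NP40, catalase; Schedule: 50 min enzyme reaction, room temperature, light-protected; Technique: FRET fluorescence in CFP and YFP emission channels; Controls: no-enzyme wells low, DMSO-plus-enzyme wells high control.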
Platelet DG rel: platelet dense granule release activity; 300,000 tested, 0.22% active; human platelet-rich plasma, SFLLRN dense granule ATP release, luminescence; inhibition, %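 (compounds screened at 7.5 µM in platelet-rich plasma)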; AID 1663;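 active = mean replicate score, as percent of positive control, at or above 50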
SENP8 block-2: inhibitors of human SENP8 protease | Q96LD8 | 360,000 tested, 0.64% active | recombinant SENP8, Nedd8 substrate fluorescence | inhibition, % at 20 µM; in the data active = inhibition mostly above about 40%, no sharp cut-off; inactive = mostly below about 27%
SENP8 inh conf: confirmation of human SENP8 protease inhibitors. shares compounds with SENP8 block-2. purified SENP8, Nedd8-AMC/pro-Nedd8 cleavage fluorescence, 30 min. inhibition, % at 25 µM. 1,400 tested, 15% active. AID 624319; in the data active = inhibition mostly above about 39%, no sharp cut-off; inactive = mostly below about 34%
* marks the source's active call; other numbers are inactive results; nt = not tested or not shown. The list is not random: actives were taken first. Their share in the collection is about 2.6%.

SMILES | SENP6 block | SENP7 block | SENP8 block-1 | SENP1 FRET inh | Platelet DG rel | SENP8 block-2 | SENP8 inh conf
CC1=C(C(=O)OCc2ccccc2)C(c2ccc(Cl)cc2)NC(=O)N1C (stereo not given) | -5 | 7 | -6 | 3 | -1 | 10 | nt
O=[N+]([O-])c1ccc(S(=O)(=O)N2CCN(Cc3c[nH]c4ccccc34)CC2)cc1 | 3 | 3 | 5 | 6 | -6 | 59* | 24
CCOC(=O)c1c(C)nc2c(c1-c1cc(OC)ccc1OC)C(=O)c1ccccc1-2 | 1 | -7 | -4 | 1 | -6 | 23 | nt
O=C(Nc1ccc(Cl)cc1)c1ccc(CN2CCc3ccccc3C2)cc1 | 14 | 11 | -2 | -2 | 1 | 47* | 25
Cc1ncc(C[n+]2csc(CCO)c2C)c(N)n1 | -6 | -4 | -4 | -1 | 15 | -4 | nt
COc1ccc(C=C2CCc3ccccc3C2=O)cc1 | nt | nt | nt | -12 | nt | -13 | nt
c1ccc2[nH]c3cc4ncnc4cc3nc2c1 | 39 | 18 | 12 | 46 | -6 | 48* | 60*
COc1ccc(CC(=O)Nc2ccc(C)c(S(=O)(=O)N3CCCCCC3)c2)cc1 | -6 | 3 | 0 | 1 | nt | -6 | nt
COc1cccc2cc(-c3nc4ccccc4o3)c(=O)oc12 | 49 | 38 | 15 | -4 | 2 | -373 | nt
O=C(N/N=C/c1ccc([N+](=O)[O-])o1)c1ccncc1 | 11 | -9 | -2 | 0 | 4 | 54* | 28
CC(C)(OC(=O)c1ccc(C(F)(F)F)cc1)c1cc2ccccc2c(=O)o1 | -2 | 4 | 8 | 4 | nt | 6 | nt
CSc1nnc(C)c(/C=C/NOCc2ccc(Cl)cc2)n1 | 25 | 7 | 3 | 1 | -2 | 44* | 40
COc1ccc(NC(=O)c2ccc(NC(=O)c3cccnc3)cc2)cc1 | nt | nt | nt | -11 | nt | 3 | nt
O=C1CCC(=O)N1c1ccc(NC2CCN(Cc3ccccc3)CC2)c([N+](=O)[O-])c1 | -8 | 9 | 0 | 5 | 3 | 37 | nt
O=C(NCCS(=O)(=O)NCC1CCCO1)c1ccccc1 (stereo not given) | -6 | 14 | -9 | -1 | 3 | 12 | nt
Cc1cccc(Nc2nc(N3CCN(C)CC3)nc(N)c2[N+](=O)[O-])c1 | -25 | -7 | -10 | 2 | -1 | 40* | 3
Cc1ccc([N+](=O)[O-])c2c1C(N1CCCC1)C(C)(C)O2 (stereo not given) | 1 | 1 | 1 | -1 | 10 | 14 | nt
CC1(C)SC(=S)N(/N=C/c2ccccc2)C1N(O)C(=O)Nc1ccc([N+](=O)[O-])cc1 (stereo not given) | -9 | 4 | 1 | 3 | 7 | 44* | 10
O=C(c1ccccc1F)N1CCc2ccccc21 | 6 | 3 | 2 | 0 | 7 | 10 | nt
O=C(O/N=C\c1ccc(N2CCCCC2)c([N+](=O)[O-])c1)c1ccc(Cl)cc1Cl | -12 | -12 | -19 | 2 | 14 | 49* | 5
Cc1onc(-c2ccccc2Cl)c1-c1nc(-c2ccccn2)no1 | -1 | 10 | 1 | -13 | -9 | 41* | 11
O=C(Oc1ccccc1)N1CCOCC1 | 13 | -2 | -4 | 2 | 12 | 3 | nt
O=S(=O)(c1ccccc1)c1ccc(NCc2ccco2)cc1 | 18 | 7 | 6 | -2 | 4 | -92 | nt
COc1ccc(/C=N/N=C2/CC(C)(C)Cc3n[nH]c(=O)cc32)cc1 | 0 | 3 | 0 | 7 | -4 | 44* | 12
Cc1[nH]nc(Sc2ccccn2)c1[N+](=O)[O-] | 2 | 7 | -1 | 2 | 13 | 14 | nt
SMILES | SENP6 block | SENP7 block | SENP8 block-1 | SENP1 FRET inh | Platelet DG rel | SENP8 block-2 | SENP8 inh conf
Cc1[nH][nH]c(=O)c1C(c1ccc(-c2ccccc2C(=O)O)o1)c1c(C)[nH][nH]c1=O | nt | nt | nt | 1 | 2 | 49* | 38*
CC(C)(O)c1cc2ccc(C#CCCN3C(=O)c4ccccc4C3=O)cc2c(=O)o1 | -7 | -5 | -12 | 2 | nt | -38 | nt
CC(c1c(O)c2ccccc2[nH]c1=O)C1(C)CCC(O)C(C)(C)O1 (stereo not given) | -16 | 1 | -13 | 4 | 4 | 44* | 19
Cc1cc(O)c(C(C)C)cc1N=Cc1ccccc1O | 0 | 7 | 3 | 8 | 5 | 82* | 24
O=[N+]([O-])c1nn(-c2ccc(Cl)cc2)n(O)c1=NCc1ccncc1 | -20 | 8 | -4 | -2 | -4 | 47* | 32
O=C(NC1CCCCC1)Oc1ccccc1 | -7 | -9 | -11 | 2 | -15 | 40* | 10
CC(OC(=O)CCN=C1NS(=O)(=O)c2ccccc21)C(=O)Nc1ccc(N(C)C)cc1 (stereo not given) | -18 | 8 | -14 | 3 | 4 | 45* | 18
COCCSc1nnc(NC(=O)c2ccc([N+](=O)[O-])cc2)s1 | -16 | 6 | 1 | 1 | -4 | 5 | nt
CCCN(C(=O)/C=C/c1ccco1)c1c(N)n(Cc2ccccc2)c(=O)[nH]c1=O | -16 | -1 | -3 | -2 | -1 | 10 | nt
Cc1ccccc1Nc1cccc2nonc12 | 1 | 2 | -6 | -31 | -2 | 45* | 34
CC(C)(C)Nc1nc(N2CCCC2)nc(N2CCCC2)n1 | -3 | 7 | -1 | 0 | -7 | 44* | 16
COc1cc(N(C)C)c([N+](=O)[O-])cc1C(=O)NC(C)CNc1ccc([N+](=O)[O-])cc1Cl (stereo not given) | -22 | -8 | -13 | -2 | -13 | 42* | 26
CC(=O)NN1C(=O)c2ccc3c4c(ccc(c24)C1=O)C(=O)N(NC(C)=O)C3=O | 28 | 20 | 11 | 1 | -5 | 35* | 54*
Cc1[nH]n(-c2ccccc2)c(=O)c1S(=O)(=O)c1ccccc1 | -5 | 3 | 0 | 3 | 9 | 71* | 43*
NS(=O)(=O)c1ccc(CNC(=O)c2ccc(S(=O)(=O)C(F)F)cc2)cc1 | -21 | -3 | -4 | 1 | 3 | 12 | nt
Cc1cc2ccccn2c1C(=O)c1ccc(Cl)cc1 | 9 | 4 | 0 | 5 | 1 | 15 | nt
CS(=O)(=O)N1CCN(C(=O)c2ccc3c(c2)OCCO3)CC1 | -7 | 0 | -9 | -1 | 3 | 17 | nt
COc1ccc(-c2nc(C#N)c(NCCCN(C)C)o2)cc1OC | -23 | 5 | -4 | -2 | 13 | -296 | nt
